Measurements taken from ChEMBL document CHEMBL4689842, “EUbOPEN Chemogenomics Library wave 1” (2021).

Tested on: Fibroblast
Test: Multiplex assay against human fibroblast
Type: toxicity, cell-based
In short: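 At seeding, live cells were stained with Hoechst33342, BioTracker Green Microtubule Cytoskeleton Dye, MitoTracker Red and Annexin V Alexa Fluor 680. After compound addition they were imaged on a CQ1 microscope at 37°C and 5% CO2, and CellPathfinder machine-learning gating sorted them into Hoechst high-intensity objects or normal cells, with normal cells further split into healthy, pyknosed or fragmented nuclei and pyknosed cells into mitotic or apoptotic. Tubulin, mitochondrial-mass and membrane-permeability phenotypes are given as per cents of cells with healthy nuclei.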

[1] = 12 h, 1 µM, compound concentration 1 uM, replicate 1
[2] = 12 h, 1 µM, compound concentration 1 uM, replicate 2
[3] = 12 h, 10 µM, compound concentration 10 uM, replicate 1
[4] = 12 h, 10 µM, compound concentration 10 uM, replicate 2
[5] = 24 h, 1 µM, compound concentration 1 uM, replicate 1
[6] = 24 h, 1 µM, compound concentration 1 uM, replicate 2
[7] = 24 h, 10 µM, compound concentration 10 uM, replicate 1
[8] = 24 h, 10 µM, compound concentration 10 uM, replicate 2
[9] = 48 h, 1 µM, compound concentration 1 uM, replicate 1
[10] = 48 h, 1 µM, compound concentration 1 uM, replicate 2
[11] = 48 h, 10 µM, compound concentration 10 uM, replicate 1
[12] = 48 h, 10 µM, compound concentration 10 uM, replicate 2

O=C1NCN(c2ccccc2)C12CCN(CCCOc1ccc(F)cc1)CC2 [SPIRAMIDE]
Population Apoptotic (%) [1]: 75%
Population Fragmented Nuclei (%) [1]: 40%
Population Healthy Nuclei (%) [1]: 31%
Population Hoechst High Intensity Objects (%) [1]: 15%
Population Membrane Permeable-Phenotype (%) [1]: 22%
Population Mitochondria Different-Phenotype (%) [1]: 11%
Population Mitotic Cells (%) [1]: 24%
Population Normal (%) [1]: 84%
Population Pyknosed Nuclei (%) [1]: 28%
Population Tubulin-Different-Phenotype (%) [1]: 33%
Total Cell Count [1]: 136
Population Apoptotic (%) [2]: 0%
Population Fragmented Nuclei (%) [2]: 10%
Population Healthy Nuclei (%) [2]: 88%
Population Hoechst High Intensity Objects (%) [2]: 7%
Population Membrane Permeable-Phenotype (%) [2]: 0%
Population Mitochondria Different-Phenotype (%) [2]: 10%
Population Mitotic Cells (%) [2]: 100%
Population Normal (%) [2]: 92%
Population Pyknosed Nuclei (%) [2]: 1%
Population Tubulin-Different-Phenotype (%) [2]: 6%
Total Cell Count [2]: 74
Population Apoptotic (%) [3]: 66%
Population Fragmented Nuclei (%) [3]: 25%
Population Healthy Nuclei (%) [3]: 44%
Population Hoechst High Intensity Objects (%) [3]: 13%
Population Membrane Permeable-Phenotype (%) [3]: 6%
Population Mitochondria Different-Phenotype (%) [3]: 54%
Population Mitotic Cells (%) [3]: 33%
Population Normal (%) [3]: 86%
Population Pyknosed Nuclei (%) [3]: 30%
Population Tubulin-Different-Phenotype (%) [3]: 82%
Total Cell Count [3]: 162
Population Apoptotic (%) [4]: 50%
Population Fragmented Nuclei (%) [4]: 3%
Population Healthy Nuclei (%) [4]: 88%
Population Hoechst High Intensity Objects (%) [4]: 8%
Population Membrane Permeable-Phenotype (%) [4]: 2%
Population Mitochondria Different-Phenotype (%) [4]: 27%
Population Mitotic Cells (%) [4]: 50%
Population Normal (%) [4]: 91%
Population Pyknosed Nuclei (%) [4]: 7%
Population Tubulin-Different-Phenotype (%) [4]: 12%
Total Cell Count [4]: 91
Population Apoptotic (%) [5]: 57%
Population Fragmented Nuclei (%) [5]: 31%
Population Healthy Nuclei (%) [5]: 45%
Population Hoechst High Intensity Objects (%) [5]: 13%
Population Membrane Permeable-Phenotype (%) [5]: 25%
Population Mitochondria Different-Phenotype (%) [5]: 5%
Population Mitotic Cells (%) [5]: 42%
Population Normal (%) [5]: 86%
Population Pyknosed Nuclei (%) [5]: 22%
Population Tubulin-Different-Phenotype (%) [5]: 44%
Total Cell Count [5]: 132
Population Apoptotic (%) [6]: 0%
Population Fragmented Nuclei (%) [6]: 7%
Population Healthy Nuclei (%) [6]: 89%
Population Hoechst High Intensity Objects (%) [6]: 6%
Population Membrane Permeable-Phenotype (%) [6]: 2%
Population Mitochondria Different-Phenotype (%) [6]: 7%
Population Mitotic Cells (%) [6]: 100%
Population Normal (%) [6]: 93%
Population Pyknosed Nuclei (%) [6]: 3%
Population Tubulin-Different-Phenotype (%) [6]: 7%
Total Cell Count [6]: 76
Population Apoptotic (%) [7]: 70%
Population Fragmented Nuclei (%) [7]: 20%
Population Healthy Nuclei (%) [7]: 60%
Population Hoechst High Intensity Objects (%) [7]: 16%
Population Membrane Permeable-Phenotype (%) [7]: 10%
Population Mitochondria Different-Phenotype (%) [7]: 44%
Population Mitotic Cells (%) [7]: 29%
Population Normal (%) [7]: 83%
Population Pyknosed Nuclei (%) [7]: 18%
Population Tubulin-Different-Phenotype (%) [7]: 85%
Total Cell Count [7]: 177
Population Apoptotic (%) [8]: 27%
Population Fragmented Nuclei (%) [8]: 3%
Population Healthy Nuclei (%) [8]: 78%
Population Hoechst High Intensity Objects (%) [8]: 6%
Population Membrane Permeable-Phenotype (%) [8]: 2%
Population Mitochondria Different-Phenotype (%) [8]: 21%
Population Mitotic Cells (%) [8]: 72%
Population Normal (%) [8]: 93%
Population Tubulin-Different-Phenotype (%) [8]: 10%
Total Cell Count [8]: 118
Population Apoptotic (%) [9]: 60%
Population Fragmented Nuclei (%) [9]: 36%
Population Healthy Nuclei (%) [9]: 45%
Population Hoechst High Intensity Objects (%) [9]: 14%
Population Membrane Permeable-Phenotype (%) [9]: 32%
Population Mitochondria Different-Phenotype (%) [9]: 5%
Population Mitotic Cells (%) [9]: 40%
Population Normal (%) [9]: 85%
Population Pyknosed Nuclei (%) [9]: 17%
Population Tubulin-Different-Phenotype (%) [9]: 34%
Total Cell Count [9]: 133
Population Apoptotic (%) [10]: 0%
Population Fragmented Nuclei (%) [10]: 15%
Population Healthy Nuclei (%) [10]: 83%
Population Hoechst High Intensity Objects (%) [10]: 5%
Population Membrane Permeable-Phenotype (%) [10]: 13%
Population Mitochondria Different-Phenotype (%) [10]: 0%
Population Mitotic Cells (%) [10]: 100%
Population Normal (%) [10]: 94%
Population Pyknosed Nuclei (%) [10]: 0%
Population Tubulin-Different-Phenotype (%) [10]: 36%
Total Cell Count [10]: 137
Population Apoptotic (%) [11]: 69%
Population Fragmented Nuclei (%) [11]: 31%
Population Healthy Nuclei (%) [11]: 59%
Population Hoechst High Intensity Objects (%) [11]: 22%
Population Membrane Permeable-Phenotype (%) [11]: 3%
Population Mitochondria Different-Phenotype (%) [11]: 47%
Population Mitotic Cells (%) [11]: 30%
Population Normal (%) [11]: 77%
Population Pyknosed Nuclei (%) [11]: 9%
Population Tubulin-Different-Phenotype (%) [11]: 80%
Total Cell Count [11]: 186
Population Apoptotic (%) [12]: 50%
Population Healthy Nuclei (%) [12]: 64%
Population Hoechst High Intensity Objects (%) [12]: 9%
Population Membrane Permeable-Phenotype (%) [12]: 8%
Population Mitochondria Different-Phenotype (%) [12]: 2%
Population Mitotic Cells (%) [12]: 50%
Population Normal (%) [12]: 90%
Population Pyknosed Nuclei (%) [12]: 3%
Population Tubulin-Different-Phenotype (%) [12]: 29%
Total Cell Count [12]: 123
